Test results reported in ChEMBL document CHEMBL2016530, “Synthesis and biological evaluation of pyrethroid insecticide-derivatives as a chemical inducer for Bdnf mRNA expression in neurons” (Bioorg Med Chem, 2012).
Calls of active or inactive are those of the source. No cut-off for these calls is given here.

Columns and labels:
Type in all cases: functional
Cortical neurone [1] = test: Increase in BDNF eIV-IX mRNA expression in rat cortical neurons at 10 uM after 3 hrs by RT-PCR analysis
Outline: (§1)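 Primary cortical neurons from E17 Sprague–Dawley rat embryos, seeded at 2.5 × 10⁶ cells per polyethylenimine-coated 35 mm dish. Compound added for 3 h (time course 0–24 h at 10 µM). Total RNA extracted with acid guanidine phenol-chloroform and DNase I-treated, then reverse transcribed. Bdnf exon IV-IX mRNA measured by real-time PCR against plasmid standard curves and normalized to Gapdh. Reported as ratio to untreated control; n = 3–4.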

Cortical neurone [2] = test: Increase in BDNF eIV-IX mRNA expression in rat cortical neurons at 10 uM after 3 hrs by RT-PCR analysis in presence of VSSC antagonist TTX
Cortical neurone [3] = test: Increase in BDNF eIV-IX mRNA expression in rat cortical neurons at 10 uM after 3 hrs by RT-PCR analysis in presence of L-type voltage calcium channel blocker nicradipine
Cortical neurone [4] = test: Increase in BDNF eIV-IX mRNA expression in rat cortical neurons at 10 uM after 3 hrs by RT-PCR analysis in presence of ERK1/2 inhibitor U0126
Cortical neurone [5] = test: Increase in neurite crossings in rat cortical neurons at 10 uM after 6 hrs by Sholl analysis
Outline: (§2)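 E17 rat cortical neurons transfected with a GFP expression vector by calcium phosphate at 4 days in culture. At day 6, treated for 6 h, then fixed in 4% formaldehyde/4% sucrose and immunostained for GFP and MAP2. Sholl analysis counted neurite intersections with concentric circles of 20–200 µm radius at 20 µm intervals around the cell body. Cells were not preselected; n = 3.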

Cortical neurone [6] = test: Increase in neurite length in rat cortical neurons at 10 uM after 6 hrs by anti-GFP and anti-MAP2-based fluorescence microscopy
Outline: (§3)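 E17 rat cortical neurons GFP-transfected at 4 days in culture, drug-treated for 6 h at day 6, then fixed and stained with anti-GFP/anti-MAP2 and Alexa488/594 secondaries plus DAPI. Under fluorescence microscopy, all neurites arising from the cell body were traced within a 400 µm diameter and their total length measured; n = 3.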

Cortical neurone [7] = test: Increase in BDNF eIV-IX mRNA expression in rat cortical neurons at 10 uM by RT-PCR analysis; conditions: TDE = time-dependent effect; outline: as §1
Cortical neurone [8] = test: Increase in BDNF eIV-IX mRNA expression in rat cortical neurons at 10 uM at 6 hrs by RT-PCR analysis; outline: as §1
Cortical neurone [9] = test: Increase in BDNF eIV-IX mRNA expression in rat cortical neurons at 10 uM up to 24 hrs by RT-PCR analysis; outline: as §1
Cortical neurone [10] = test: Increase in BDNF eIV-IX mRNA expression in rat cortical neurons at 10 uM after 3 hrs by RT-PCR analysis in presence of NMDA receptor antagonist APV
Cortical neurone [11] = test: Increase in BDNF eIV-IX mRNA expression in rat cortical neurons after 3 hrs by RT-PCR analysis; outline: as §1
Cortical neurone [12] = test: Increase in BDNF eIV-IX mRNA expression in rat cortical neurons at 1 uM after 3 hrs by RT-PCR analysis; outline: as §1
Cortical neurone [13] = test: Increase in neurite crossings in rat cortical neurons at 1 uM after 6 hrs by Sholl analysis; outline: as §2
Cortical neurone [14] = test: Increase in neurite length in rat cortical neurons at 1 uM after 6 hrs by anti-GFP and anti-MAP2-based fluorescence microscopy; outline: as §3

Compound: C#C[C@@H](OC(=O)[C@@H]1[C@H](C=C(Br)Br)C1(C)C)c1cccc(Oc2ccccc2)c1
- Activity (Cortical neurone [1]): Active
- Activity (Cortical neurone [2]): inactive
- Activity (Cortical neurone [3]): inactive
- Activity (Cortical neurone [4]): inactive
- Activity (Cortical neurone [5]): Active
- Activity (Cortical neurone [6]): Active
- Activity (Cortical neurone [7]): tde
- Activity (Cortical neurone [8]): inactive
- Activity (Cortical neurone [9]): Active
- Activity (Cortical neurone [10]): Active

Compound: CCC#C[C@@H](OC(=O)[C@@H]1[C@H](C=C(Br)Br)C1(C)C)c1cccc(Oc2ccccc2)c1
- Activity (Cortical neurone [1]): Active

Compound: CC1(C)[C@H](C(=O)O[C@H](C#CCl)c2cccc(Oc3ccccc3)c2)[C@@H]1C=C(Br)Br
- Activity (Cortical neurone [1]): Active
- Activity (Cortical neurone [11]): Dose-dependent effect

Compound: CC1(C)[C@H](C(=O)O[C@H](C#N)c2cccc(Oc3ccccc3)c2)[C@@H]1C=C(Br)Br
- Activity (Cortical neurone [12]): Active
- Activity (Cortical neurone [1]): Active
- Activity (Cortical neurone [13]): Active
- Activity (Cortical neurone [14]): Active

Compound: CC1(C)[C@H](C(=O)O[C@H](C#CI)c2cccc(Oc3ccccc3)c2)[C@@H]1C=C(Br)Br
- Activity (Cortical neurone [1]): Active
- Activity (Cortical neurone [11]): Dose-dependent effect

Compound: CC1(C)[C@H](C(=O)O[C@H](C#CBr)c2cccc(Oc3ccccc3)c2)[C@@H]1C=C(Br)Br
- Activity (Cortical neurone [1]): Active
- Activity (Cortical neurone [11]): Dose-dependent effect

Compound: CC#C[C@@H](OC(=O)[C@@H]1[C@H](C=C(Br)Br)C1(C)C)c1cccc(Oc2ccccc2)c1
- Activity (Cortical neurone [1]): Active

Compound: CC1(C)[C@H](C(=O)O[C@H](C#CCC(F)(F)F)c2cccc(Oc3ccccc3)c2)[C@@H]1C=C(Br)Br
- Activity (Cortical neurone [1]): Active
